CHOP inhibitor = inhibitors of CHOP induction in ER stress response; inhibition, % at 10 µM; AID 2732; CHO-K1 CHOP-promoter luciferase, tunicamycin-induced, 15-18 h; hit rate 3.8% among 220,000;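 active means compounds that reduced the stress-induced luciferase reporter signal by more than about 70% of percent inhibition, limit read from the data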;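 further: 0% = tunicamycin plus vehicle and 100% = wells without tunicamycin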
FXN GAA850 act = frataxin GAA850 promoter activation; activation, % at 6 µM; AID 540364; HEK293 lucGAA850 FXN promoter luciferase reporter, 24 h; percent of 10 µM SAHA response; hit rate 0.56% among 360,000;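 active means activation above the average of all compounds screened plus 3 SD, cutoff fixed separately per campaign, cut at about 7.5% in these data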;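 further: 0% = DMSO wells and 100% = 10 µM SAHA wells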
UPR CHOP act = activators of apoptotic arm of unfolded protein response (CHOP). CHO-CHOP luciferase reporter, UPR activation, luminescence; percent of tunicamycin response over DMSO baseline. activation, % at 10 µM. hit rate 0.34% among 330,000. AID 449763;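 active means at 10 µM dose, activation of 40% or more, normalized to positive control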;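 further: 100% = tunicamycin at 10 µg/mL and 0% = DMSO alone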
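Assay system: CHO cells with stable CHOP pathway luciferase reporter; Buffer or medium: F12 plus 10% serum; Times: 16-18 h cell attachment, then 6 h compound exposure, 37 °C; Signal: luciferase luminescence; Read-out basis: percent activation relative to tunicamycin control; Control set: tunicamycin high control, DMSO low control.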
XBP1 UPR activ = activators of adaptive arm of unfolded protein response (XBP1) | CHO-XBP1 luciferase reporter, IRE1-XBP1 UPR activation, luminescence; percent of tunicamycin response, DMSO as zero | hit rate 0.33% among 330,000 | activation, % at 20 µM;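 active means versus positive control, 20 µM dose yields 30% or more activation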;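 further: 100% = tunicamycin at 10 µg/mL and 0% = DMSO only wells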
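incubation = overnight seeding at 37 °C, 6 h compound treatment at 37 °C | assay system = CHO-XBP1 cells stably carrying IRE1-XBP1-driven luciferase reporter | input = 1000 cells per well | detection = luciferase luminescence | dosing = single point, 20 µM final compound, 1% DMSO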
GAA30 counter = GAA30 FXN promoter activation counter-screen. shares compounds with FXN GAA850 act. HEK293 lucGAA30 FXN promoter luciferase, 24 h; DMSO = 0%, 5 µM ipriflavone = 100%. activation, % at 6 µM. hit rate 66% among 1,900. AID 588350;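 active means mean activation above the mean of solvent-only control wells plus 3 SD, cut at about 22% in these data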;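 further: counterscreen of GAA850 promoter hits where activity marks nonselective or luminescence artifacts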
FXN GAA850 conf = GAA850 FXN promoter activation confirmation | activation, % at 6 µM | shares compounds with FXN GAA850 act | HEK293 lucGAA850 FXN promoter luciferase reporter, 24 h; 100% = activation by SAHA | AID 588351 | hit rate 86% among 1,900;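 active means mean activation above a set limit taken from the primary screen, cut at about 8% in these data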;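 further: 0% = DMSO wells and 100% = 10 µM SAHA wells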
The depositor's hits bear a star; · = no result shown; ! = not confirmed by another sample. Only a selection was taken, and hits are over-represented in it overall.

SMILES	CHOP inhibitor	FXN GAA850 act	UPR CHOP act	XBP1 UPR activ	GAA30 counter	FXN GAA850 conf
Fc1cccc(-n2cc(-c3ccccc3)c3c(=S)nc[nH]c32)c1	·	7.9*	3	0	-12	19*
CN1CC=C2C(C#N)=C(N)C(C#N)(C#N)[C@H](c3ccoc3)[C@H]2C1	-26	-2	-3	-3	·	·
CC1(C(=O)NS(=O)(=O)Cc2ccccc2)CCN1C(=O)CCc1ccccc1 (configuration not stated)	·	1	·	·	·	·
NC(CCc1ccccc1)c1csc(Nc2cnccn2)n1 (configuration not stated)	·	-1	·	·	·	·
CC1S/C(=N/N=C2CCC(C(C)(C)C)CC2)NC1=O (configuration not stated)	-7	14*	0	2	28*	7.6*
CC(C)(C)OC(=O)N(Cc1ccccc1)Cc1cccc(OCc2cccc(NC(=O)c3ccccc3)c2)c1	·	-2	·	·	·	·
CC(=O)Nc1cccc(-c2csc(Nc3ncccn3)n2)c1	0	·	·	·	·	·
CC[C@@]1(C(=O)OC)N[C@H](CN(C)C(=O)Nc2ccc(C(F)(F)F)cc2)[C@@H]2C(=O)N(Cc3ccccc3)C(=O)[C@@H]21	·	8.9*	1	-3	27*	11*
CN(Cc1ccccc1)C(=O)Cn1nnc(-c2ccccc2)c1COc1ccc2ccccc2c1	·	0	·	·	·	·
Cc1nnc(C)n1/N=C/c1ccc(O)cc1	6	0	0	-3	·	·
COc1cccc(NC(=S)N(CCc2nc3cc(C)c(C)cc3[nH]2)Cc2cccnc2)c1	23	-1	2	2	·	·
Cc1ccc(O)c(NC2=C(Cl)C(=O)N(Cc3ccccc3)C2=O)c1	35	8.1*	·	·	21	12*
COc1cccc2sc3cc(NCc4ccc(C)o4)ccc3c(=O)c12	·	7.7*	3	3	88*	34*
Cc1c(C(=O)NCc2ccc([N+](=O)[O-])cc2)sc(=O)n1Cc1ccc2c(c1)OCO2	·	0	·	·	·	·
O=C(CCl)NCCNC(=O)c1cc(OCC(F)(F)F)ccc1OCC(F)(F)F	-13	-1	2	-1	·	·
COc1ccccc1CN(Cc1cc2c(C)ccc(C)c2[nH]c1=O)Cc1nnnn1Cc1ccco1	55	8.8*	0	-1	-3	11*
NC(c1ccccc1)c1csc(Nc2ccc(C(=O)c3ccccc3)cc2)n1 (configuration not stated)	·	0	·	·	·	·
Cc1cc(N=O)c(C)cc1O	·	-1	·	·	·	·
C=C(C)C(=O)Oc1ccc(N=Nc2ccc(C)cc2)ccc1=O	·	11*	·	·	59*	40*
O=C1c2cc([N+](=O)[O-])cc3cc([N+](=O)[O-])cc(c23)C(=O)N1c1ccccn1	-34	8.2*	·	·	15	17*
Oc1ccc(-c2csc(-c3cccnc3)n2)cc1O	40	14*	31	0	62*	31*
O=[N+]([O-])c1nn(-c2ccc3c(c2)OCCO3)n(O)c1=NCc1ccc(F)cc1Cl	-32	9.8*	3	2	91*	30*
CSC1=NCCCN1C(=O)c1c(-c2ccccc2Cl)noc1C	13	1	-3	0	·	·
c1ccc2[nH]c(-c3ccnc4ccccc34)nc2c1	-16	9.4*!	6	-1	65*	19*
Cc1cccc(N2C(=O)N3[C@H](c4ccc(Br)cc4)[C@@H]4C(=O)N(C(C)(C)C)C(=O)[C@@H]4[C@]3(C)C2=O)c1	·	14*	2	-1	28*	16*
COc1ccc(-c2cc(C(=O)NCc3ccc(F)cc3)[nH]n2)c(C)c1	·	-1	·	·	·	·
CCc1nc2ccc(C(=O)N3CCN(S(=O)(=O)CC)CC3)cn2c1N(CC)CCN(C)C	·	1	·	·	·	·
CC(=O)c1ccc2c3c(cccc13)C(=O)N(CCc1ccccc1)C2=O	-13	7.8*	4	4	112*	45*
CCc1cc2ccc(C)cc2nc1SCC(=O)Nc1cc(C)on1	29	-2	2	-1	·	·
CCCN1CCC(C)(C(=O)Nc2cccc(OC(C)C)c2)C1 (configuration not stated)	·	-1	·	·	·	·
